Data as given in ChEMBL document CHEMBL1148321, “New series of morpholine and 1,4-oxazepane derivatives as dopamine D4 receptor ligands: synthesis and 3D-QSAR model” (J Med Chem, 2004).
Calls of active or inactive are those of the source. No cut-off for these calls is given here.

Assays:
[1] = target: D(2) dopamine receptor (Homo sapiens) (UniProt P14416); assay: Compound was tested for its affinity towards human Dopamine receptor D2 at 10 uM; No affinity was observed
D(4) dopamine receptor [2] = target: T1, D(4) dopamine receptor (Homo sapiens, UniProt P21917); assay: In vitro ability of compound to inhibit binding of [3H]spiperone to human Dopamine receptor D4
T1 sequence (P21917 whole entry): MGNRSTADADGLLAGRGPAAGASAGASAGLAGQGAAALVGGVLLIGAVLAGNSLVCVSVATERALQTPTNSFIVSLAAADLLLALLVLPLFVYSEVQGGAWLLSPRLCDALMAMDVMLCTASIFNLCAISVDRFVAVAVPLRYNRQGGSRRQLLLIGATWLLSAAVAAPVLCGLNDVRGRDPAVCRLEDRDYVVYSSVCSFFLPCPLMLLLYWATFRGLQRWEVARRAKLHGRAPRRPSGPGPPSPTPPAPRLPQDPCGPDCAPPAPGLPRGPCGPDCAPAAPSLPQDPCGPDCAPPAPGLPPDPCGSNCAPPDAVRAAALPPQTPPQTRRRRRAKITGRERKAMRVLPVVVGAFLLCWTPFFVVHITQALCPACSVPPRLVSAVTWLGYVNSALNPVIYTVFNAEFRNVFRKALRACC

D(4) dopamine receptor [3] = target: T1, D(4) dopamine receptor; assay: In vitro ability to inhibit binding of [3H]spiperone to human recombinant Dopamine receptor D4.2 expressed on CHO cells; assay type: cell-based
Outline: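 Frozen membranes from CHO cells transfected with human D4.2, stored at -80 C, were thawed and diluted in 50 mM Tris-HCl pH 7.4 with 120 mM NaCl, 5 mM KCl, 5 mM MgCl2 and 1 mM EDTA. They were incubated with [3H]spiperone (0.5 nM final) for 60 min at 25 C, with haloperidol defining nonspecific binding. Samples were filtered on PEI-presoaked GF/C filters, washed with cold Tris/NaCl, and counted by scintillation.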

Chain of D(2) dopamine receptor (Homo sapiens) (P14416 whole entry): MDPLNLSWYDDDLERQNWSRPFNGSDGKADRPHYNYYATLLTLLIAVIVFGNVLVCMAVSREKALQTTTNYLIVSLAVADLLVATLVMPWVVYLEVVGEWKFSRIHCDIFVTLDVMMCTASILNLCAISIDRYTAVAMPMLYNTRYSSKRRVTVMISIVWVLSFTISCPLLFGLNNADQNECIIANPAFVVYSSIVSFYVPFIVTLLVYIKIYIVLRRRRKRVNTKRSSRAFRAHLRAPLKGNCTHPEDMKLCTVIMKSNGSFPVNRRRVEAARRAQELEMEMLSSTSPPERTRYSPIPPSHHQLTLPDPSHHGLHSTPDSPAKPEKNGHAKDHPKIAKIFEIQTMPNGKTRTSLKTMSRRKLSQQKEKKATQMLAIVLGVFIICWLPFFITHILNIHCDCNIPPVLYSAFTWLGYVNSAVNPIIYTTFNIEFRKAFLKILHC

| SMILES | Activity [1] | Ki (D(4) dopamine receptor [2]) [nM] | Ki (D(4) dopamine receptor [3]) [nM] |
| --- | --- | --- | --- |
| COc1ccc(F)cc1OCC1CN(Cc2ccc(Cl)cc2)CCO1 (stereo unspecified) | inactive | 30 |  |
| CCOc1cc(Cl)ccc1OCC1CN(Cc2ccc(Cl)cc2)CCCO1 (stereo unspecified) | inactive | 7 |  |
| CCOc1cc(C#N)ccc1OCC1CN(Cc2ccc(Cl)cc2)CCO1 (stereo unspecified) | inactive | 40 |  |
| COCCOc1ccccc1OCC1CN(Cc2ccc(Cl)cc2)CCO1 (stereo unspecified) | inactive | 52 |  |
| CC(=O)c1ccc(Cl)cc1OCC1CN(Cc2ccc(Cl)cc2)CCCO1 (stereo unspecified) | inactive | 5.5 |  |
| COc1ccccc1/C=C/C1CN(Cc2ccc(Cl)cc2)CCO1 (stereo unspecified) | inactive | 200 |  |
| COc1ccccc1OCC1CN(Cc2ccc(Cl)c(Cl)c2)CCO1 (stereo unspecified) | inactive | 32 |  |
| COc1ccccc1OCC1CN(Cc2ccc(C(F)(F)F)cc2)CCO1 (stereo unspecified) | inactive | 61 |  |
| CCOc1ccccc1OCC1CN(Cc2ccc(F)cc2)CCO1 (stereo unspecified) | inactive | 180 |  |
| COc1cc(Cl)ccc1OC[C@@H]1CN(Cc2ccc(Cl)cc2)CCO1 | inactive | 2.8 |  |
| COc1ccc(Cl)cc1NCC1CN(Cc2ccc(Cl)cc2)CCO1 (stereo unspecified) | inactive | 4.5 |  |
| COc1ccc([N+](=O)[O-])cc1OCC1CN(Cc2ccc(Cl)cc2)CCO1 (stereo unspecified) | inactive | 23 |  |
| COc1ccc(C(F)(F)F)cc1OCC1CN(Cc2ccc(Cl)cc2)CCO1 (stereo unspecified) | inactive | 250 |  |
| CCOc1ccc(Cl)cc1OCC1CN(Cc2ccc(Cl)cc2)CCCO1 (stereo unspecified) | inactive | 9.3 |  |
| Oc1cc(Cl)ccc1NCC1CN(Cc2ccc(Cl)cc2)CCO1 (stereo unspecified) | inactive | 5.4 |  |
| Clc1ccc(CN2CCOC(COc3ccc(Cl)c4cccnc34)C2)cc1 (stereo unspecified) | inactive | 40 |  |
| COc1ccccc1SCC1CN(Cc2ccc(Cl)cc2)CCO1 (stereo unspecified) | inactive | 61 |  |

Other lines, results leading:

| Activity [1] | Ki (D(4) dopamine receptor [2]) [nM] | Ki (D(4) dopamine receptor [3]) [nM] | SMILES |
| --- | --- | --- | --- |
| inactive | 2 |  | COc1cc(Cl)ccc1OCC1CN(Cc2ccc(Br)cc2)CCCO1 (stereo unspecified) |
| inactive | 32 |  | COc1ccccc1OCC1CN(Cc2ccc(Cl)cc2)CCO1 (stereo unspecified) |
| inactive | 430 |  | COc1cc(I)ccc1OCC1CN(Cc2ccccc2)CCO1 (stereo unspecified) |
| inactive | 13 |  | CCOc1ccccc1OCC1CN(Cc2ccc(Cl)cc2)CCO1 (stereo unspecified) |
| inactive | 150 |  | COc1cc(C(=O)NC2CC2)c(Cl)cc1OCC1CN(Cc2ccc(Cl)cc2)CCO1 (stereo unspecified) |
| inactive | 32 |  | CCCc1ccccc1OCC1CN(Cc2ccc(Cl)cc2)CCO1 (stereo unspecified) |
| inactive | 400 |  | COc1ccc([N+](=O)[O-])cc1OCC1CN(Cc2ccc(Cl)cc2)CCCO1 (stereo unspecified) |
| inactive | 83 |  | Cc1ncccc1OCC1CN(Cc2ccc(Cl)cc2)CCCO1 (stereo unspecified) |
| inactive | 29 |  | COc1ccccc1CCC1CN(Cc2ccc(Cl)cc2)CCO1 (stereo unspecified) |
| inactive | 290 |  | CCOc1ccccc1OCC1CN(Cc2ccc(Cl)cc2Cl)CCO1 (stereo unspecified) |
| inactive | 4.4 |  | COc1cc(Cl)ccc1OCC1CN(Cc2ccc(Cl)cc2)CCO1 (racemic) |
| inactive | 1600 |  | COc1cc(Cl)ccc1OC[C@H]1CN(Cc2ccc(Cl)cc2)CCO1 |
| inactive | 1000 |  | COc1cccc(OCC2CN(Cc3ccc(Cl)cc3)CCO2)c1OC (stereo unspecified) |
| inactive | 4.9 |  | CCOc1ccccc1OCC1CN(Cc2ccc(Cl)cc2)CCCO1 (stereo unspecified) |
| inactive |  |  | COc1cc(Cl)cc(OCC2CN(Cc3ccccc3)CCO2)c1 (stereo unspecified) |
| inactive | 35 |  | CCOc1ccccc1OCC1CN(Cc2ccc([N+](=O)[O-])cc2)CCO1 (stereo unspecified) |
| inactive |  | 850 | COc1ccccc1OCC1CN(Cc2ccccc2)CCO1 (stereo unspecified) |
| inactive | 100 |  | COc1ccc(N)cc1OCC1CN(Cc2ccc(Cl)cc2)CCO1 (stereo unspecified) |
| inactive | 13 |  | CCOc1cc(Cl)ccc1OCC1CN(Cc2ccc(Cl)cc2)CCO1 (stereo unspecified) |
| inactive | 650 |  | COc1ccccc1OCC1CN(Cc2cccc(Cl)c2)CCO1 (stereo unspecified) |
| inactive | 2.9 |  | CCOc1ccc(Cl)cc1OCC1CN(Cc2ccc(Cl)cc2)CCO1 (stereo unspecified) |
| inactive | 24 |  | CCOc1cc(I)ccc1OCC1CN(Cc2ccc(Cl)cc2)CCO1 (stereo unspecified) |
| inactive | 46 |  | CC(C)Oc1ccccc1OCC1CN(Cc2ccc(Cl)cc2)CCO1 (stereo unspecified) |
| inactive | 70 |  | COc1ccc(Cl)cc1OCC1CN(Cc2ccccc2)CCO1 (stereo unspecified) |
